For one experiment, the system named is HepG2. The experiment is described as follows: Cytotoxicity against human HepG2 cells assessed as cell viability after 48 hrs by MTT assay. The following applies: HepG2, 48 h. It is filed as functional, cell-based. The method, boiled down:
(§1)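 Cells were trypsinized, seeded in 96-well plates at 2 × 10³ cells/well and grown for 24 h. Medium was then replaced with compound solutions (in DMSO, range from 0.1) for 48 h, and viability was read by MTT. Cancer lines were grown in RPMI 1640 + 10% FCS. IC50 from 3 independent experiments, each in triplicate.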
(In general: Formazan colour is commonly taken as a measure of viable cells.)

Another experiment deals with NCI-H460. The experiment is described as follows: Cytotoxicity against human NCI-H460 cells assessed as cell viability after 48 hrs by MTT assay. It is filed as functional, cell-based. The following applies: NCI-H460, 48 h. Summed up:
as §1

For experiment [1], the system named is MGC-803. The experiment can be described thus: Cytotoxicity against human MGC803 cells assessed as cell viability after 48 hrs by MTT assay. It is filed as functional, cell-based. Conditions: MGC-803, 48 h. The method, boiled down:
as §1

For the next experiment, the system named is A-375. The experiment can be described thus: Cytotoxicity against human A375 cells assessed as cell viability after 48 hrs by MTT assay. Conditions: A-375, 48 h. It is filed as functional, cell-based. The method, boiled down:
as §1

Experiment [2] concerns MGC-803. The experiment can be described thus: Cell cycle arrest in human MGC803 cells assessed as accumulation at sub G1 phase at 1 uM after 48 hrs by propidium iodide staining-based FACS analysis relative to control. The experiment is classed as functional.
Experiment [3] has as its system MGC-803. The experiment is described as follows: Cell cycle arrest in human MGC803 cells assessed as accumulation at G0/G1 phase at 1 uM after 48 hrs by propidium iodide staining-based FACS analysis relative to control. The experiment is classed as functional. In general terms: Flow cytometry measures light scatter and fluorescence of single cells or particles in a stream.

Experiment [4] relates to MGC-803. The experiment is described as follows: Cell cycle arrest in human MGC803 cells assessed as accumulation at S phase at 1 uM after 48 hrs by propidium iodide staining-based FACS analysis relative to control. The experiment is classed as functional.
Experiment [5] relates to MGC-803. The experiment can be described thus: Cell cycle arrest in human MGC803 cells assessed as accumulation at G2/M phase at 1 uM after 48 hrs by propidium iodide staining-based FACS analysis relative to control. The experiment is classed as functional.
Experiment [6] relates to MGC-803. The experiment is described as follows: Cell cycle arrest in human MGC803 cells assessed as accumulation at sub G1 phase at 10 uM after 48 hrs by propidium iodide staining-based FACS analysis relative to control. The experiment is classed as functional.
In experiment [7] the test system is MGC-803. The experiment is described as follows: Cell cycle arrest in human MGC803 cells assessed as accumulation at G0/G1 phase at 10 uM after 48 hrs by propidium iodide staining-based FACS analysis relative to control. It is filed as functional.
For experiment [8], the system named is MGC-803. The experiment can be described thus: Cell cycle arrest in human MGC803 cells assessed as accumulation at S phase at 10 uM after 48 hrs by propidium iodide staining-based FACS analysis relative to control. The experiment is classed as functional.
Experiment [9] deals with MGC-803. The experiment can be described thus: Cell cycle arrest in human MGC803 cells assessed as accumulation at G2/M phase at 10 uM after 48 hrs by propidium iodide staining-based FACS analysis relative to control. It is filed as functional.
Experiment [10] relates to Cellular tumor antigen p53 (Homo sapiens), P04637 [UNDEFINED MUTATION]. The experiment is described as follows: Inhibition of P53 mutant phosphorylation at s392 in human MGC803 cells at 1 to 10 uM after 24 hrs by Western blot analysis. The experiment is classed as cell-based. Conditions: MGC-803. The method, boiled down:
(§2)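 MGC-803 cells, 3 × 10⁵ per well of a 6-well plate, exposed to compound for 24 h. Cells were washed in ice-cold PBS and lysed in sample buffer, then run on SDS-PAGE and transferred to nitrocellulose. Blots were probed with primary antibodies and […] anti-rabbit IgG and developed by ECL.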

Experiment [11] shares this test system. The experiment is described as follows: Inhibition of P53 mutant acetylation at k373 in human MGC803 cells at 1 to 10 uM after 24 hrs by Western blot analysis. It is filed as cell-based. The following applies: MGC-803. Summed up: as §2
The test system of experiment [12] is MGC-803. The experiment is described as follows: Cytotoxicity against human MGC803 cells assessed as cell viability at 1 to 10 uM after 48 hrs by MTT assay. It is filed as functional, cell-based.

Active and inactive are the calls of the source. The calls are words filed in the database; no cut-off is given here.

Sequence of Cellular tumor antigen p53 (Homo sapiens), P04637 [UNDEFINED MUTATION] (P04637 whole entry, looked up, change not shown): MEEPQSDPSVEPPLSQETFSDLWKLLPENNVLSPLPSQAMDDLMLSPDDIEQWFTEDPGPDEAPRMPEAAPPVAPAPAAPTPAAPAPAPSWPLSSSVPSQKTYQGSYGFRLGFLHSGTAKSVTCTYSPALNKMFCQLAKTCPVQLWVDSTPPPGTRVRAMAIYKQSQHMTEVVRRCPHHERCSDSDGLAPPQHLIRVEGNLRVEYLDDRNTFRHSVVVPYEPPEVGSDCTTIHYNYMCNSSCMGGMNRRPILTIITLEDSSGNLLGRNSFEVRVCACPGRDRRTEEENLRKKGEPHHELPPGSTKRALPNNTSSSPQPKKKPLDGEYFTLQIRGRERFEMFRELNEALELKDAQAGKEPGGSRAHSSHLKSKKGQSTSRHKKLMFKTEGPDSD

The IC50 is the concentration needed to halve the response being measured. For `CN(C)CCCn1c(/C=C/c2ccc(Cl)cc2Cl)nc2ccccc2c1=O`, the 50% inhibitory concentration (IC50) in the experiment on HepG2 turned out to be 4.2 µM; with NCI-H460, 5.86 µM; with MGC-803 [1], 3.89 µM; in the experiment with A-375, 7.15 µM. Further, the Activity with MGC-803 [2] came to 5.09%; in the experiment on MGC-803 [3], 54.16%; in the experiment with MGC-803 [4], 29.35%; in the experiment on MGC-803 [5], 11.4%; with MGC-803 [6], 31.98%; with MGC-803 [7] it was 34.55%. Also, the Activity came out at 20.64% in the experiment with MGC-803 [8] and 12.83% in the experiment on MGC-803 [9].

For `COc1cc2nc(/C=C/c3ccc(F)cc3)n(CCCN(C)C)c(=O)c2cc1OC`, the concentration for half-maximal inhibition (IC50) in the experiment on HepG2, with NCI-H460 and with MGC-803 [1] was above 20 µM in each case. In addition, the inhibition entry in experiment [10] and in experiment [11] was “inactive” each time. Also, in the experiment with MGC-803 [12], the outcome was inactive.

As for `COc1ccc(/C=C/c2nc3cc(Cl)ccc3c(=O)n2CCCN(C)C)cc1OC`, the concentration for half-maximal inhibition (IC50) in the experiment with HepG2, in the experiment on NCI-H460, in the experiment with MGC-803 [1] and in the experiment with A-375 was above 20 µM each time.

For `CCCCn1c(/C=C/c2cccc([N+](=O)[O-])c2)nc2ccccc2c1=O`, the IC50 with HepG2, in the experiment on NCI-H460, with MGC-803 [1] and with A-375 was above 20 µM in each case.

Values taken from ChEMBL document CHEMBL3414503, “Distinct novel quinazolinone exhibits selective inhibition in MGC-803 cancer cells by dictating mutant p53 function” (Eur J Med Chem, 2015).
